Measurements as given in ChEMBL document CHEMBL1123747, “N-methyl derivatives of the 5-HT2 agonist 1-(4-bromo-2,5-dimethoxyphenyl)-2-aminopropane” (J Med Chem, 1987).
Calls of active or inactive are those of the source. The calls are words filed in the database; no cut-off is given here.

Columns and labels:
[1] = molecular target: T1, Serotonin 2 (5-HT2) receptor (Rattus norvegicus, UniProt P30994+P08909+P14842); experiment: Affinity towards [3H]- ketanserin-labeled 5-hydroxytryptamine 2 receptor sites in rat cortical homogenates
Summary of the method: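 Label was 0.4 nM [3H]ketanserin, with 11 competitor concentrations run in triplicate and nonspecific binding defined by 1 μM cinanserin. Bound ligand was filtered onto glass fibre and counted by scintillation. IC50 came from nonlinear regression; Ki = IC50/(1+[D]/KD).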

Rattus norvegicus [2] = experiment: The number of responses made on the (R)(-)-DOB appropriate lever, generation studies was calculated at dose 1.4 mg/kg; NR means not responding; assay type: functional, organism-based; parameters: dose 1.4 mg/kg
Summary of the method: (§1)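 Male Sprague-Dawley rats (n = 6) were trained on a two-lever operant task for sweetened-milk reward to discriminate 0.2 mg/kg (R)-(-)-DOB-HCl ip from 1.0 mL/kg 0.9% saline, with a VI 15-s schedule and 15-min sessions. Test doses were given ip 15 min before a 2.5-min extinction session, in random order, to groups of 3-6 rats. Read-out was % drug-lever responses; fewer than five total responses counted as disrupted.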

Rattus norvegicus [3] = experiment: The number of animals responding per number of animals receiving the drug (3/3) in the stimulus-generation studies was calculated at dose 0.3 mg/kg; assay type: functional
Summary of the method: (§2)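 Male Sprague-Dawley rats were trained to discriminate 0.2 mg/kg ip training drug from saline (two levers, VI 15-s, milk reward). Test doses were given ip 15 min pre-session in random order to groups of 3–6. In the 2.5-min extinction session, rats making fewer than five total responses were counted as disrupted. N is animals responding over animals dosed.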

Rattus norvegicus [4] = experiment: The number of animals responding per number of animals receiving the drug (3/3)in the stimulus-generation studies was calculated at dose 1.0 mg/kg; assay type: functional; summary of the method: as §2
Rattus norvegicus [5] = experiment: The mean responses per minute during the 2.5 min extinction session in the stimulus-generation studies was calculated at dose 0.6 mg/kg; assay type: functional
Summary of the method: (§3)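 Rats were trained on a two-lever drug-versus-saline discrimination (0.2 mg/kg ip training dose, VI 15-s, food reward). Challenge doses were given ip 15 min before a 2.5-min extinction test, in random order, to groups of 3–6 rats, with at least three training sessions between tests. Response rate is responses per minute over the extinction session.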

Rattus norvegicus [6] = experiment: The number of animals responding per number of animals receiving the drug(2/6) in the stimulus-generation studies was calculated at dose 1.4 mg/kg; assay type: functional; summary of the method: as §2
Rattus norvegicus [7] = experiment: The number of animals responding per number of animals receiving the drug (4/4)in the stimulus-generation studies was calculated at dose 0.6 mg/kg; assay type: functional; summary of the method: as §2
Rattus norvegicus [8] = experiment: The number of responses made on the (R)(-)-DOB appropriate lever, generation studies was calculated at dose 0.3 mg/kg; assay type: functional; summary of the method: as §1
Rattus norvegicus [9] = experiment: The number of animals responding per number of animals receiving the drug(3/4) in the stimulus-generation studies was calculated at dose 1.2 mg/kg; assay type: functional; summary of the method: as §2
[10] = molecular target: T1, Serotonin 2 (5-HT2) receptor; experiment: Affinity towards [3H]- DOB -labeled 5-hydroxytryptamine 2 receptor sites in rat cortical homogenates
Rattus norvegicus [11] = experiment: The mean responses per minute during the 2.5 min extinction session in the stimulus-generation studies was calculated at dose 1.0 mg/kg; assay type: functional; summary of the method: as §3
Rattus norvegicus [12] = experiment: The mean responses per minute during the 2.5 min extinction session in the stimulus-generation studies was calculated at dose 1.2 mg/kg; assay type: functional; summary of the method: as §3
Rattus norvegicus [13] = experiment: The number of animals responding per number of animals receiving the drug (5/5)in the stimulus-generation studies was calculated at dose 1.3 mg/kg; assay type: functional; summary of the method: as §2
Rattus norvegicus [14] = experiment: The number of responses made on the (R)(-)-DOB appropriate lever, generation studies was calculated at dose 1.0 mg/kg; assay type: functional; summary of the method: as §1
Rattus norvegicus [15] = experiment: The number of responses made on the (R)(-)-DOB appropriate lever, generation studies was calculated at dose 1.2 mg/kg; assay type: functional; summary of the method: as §1
Rattus norvegicus [16] = experiment: The number of responses made on the (R)(-)-DOB appropriate lever, generation studies was calculated at dose 0.6 mg/kg; assay type: functional; summary of the method: as §1
Rattus norvegicus [17] = experiment: The number of responses made on the (R)(-)-DOB appropriate lever, generation studies was calculated at dose 1.3 mg/kg; assay type: functional; summary of the method: as §1
Rattus norvegicus [18] = experiment: The number of animals responding per number of animals receiving the drug (2/6)in the stimulus-generation studies was calculated at dose 1.5 mg/kg; assay type: functional; summary of the method: as §2
Rattus norvegicus [19] = experiment: The mean responses per minute during the 2.5 min extinction session in the stimulus-generation studies was calculated at dose 0.3 mg/kg; assay type: functional; summary of the method: as §3
Rattus norvegicus [20] = experiment: The number of responses made on the (R)(-)-DOB appropriate lever, generation studies was calculated at dose 1.5 mg/kg; NR means not responding; assay type: functional, organism-based; parameters: dose 1.5 mg/kg; summary of the method: as §1
Rattus norvegicus [21] = experiment: The mean responses per minute during the 2.5 min extinction session in the stimulus-generation studies was calculated at dose 1.3 mg/kg; assay type: functional; summary of the method: as §3
Rattus norvegicus [22] = species on record: Rattus norvegicus; experiment: The compound was tested for effective dose ( ED 50) against stimulus generation with rats trained to discriminate (R) (-)-DOB from saline; assay type: functional
Summary of the method: (§4)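 Male Sprague-Dawley rats (n = 6) on a two-lever operant task for sweetened milk, VI 15-s schedule. Trained to discriminate 0.2 mg/kg ip training drug from 1.0 mL/kg 0.9% saline, 15 min pre-session. Test doses were given ip in random order to groups of 3–6, with 15-min pretreatment and a 2.5-min extinction session. ED50 was calculated from dose-response data.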

Rattus norvegicus [23] = species on record: Rattus norvegicus; experiment: The mean responses per minute during the 2.5 min extinction session in the stimulus-generation studies was calculated at dose 0.01 mg / kg; assay type: functional; summary of the method: as §3
Rattus norvegicus [24] = species on record: Rattus norvegicus; experiment: The number of animals responding per number of animals receiving the drug(5/5) in the stimulus-generation studies was calculated at dose 0.03 mg / kg; assay type: functional; summary of the method: as §1
Rattus norvegicus [25] = species on record: Rattus norvegicus; experiment: The number of animals responding per number of animals receiving the drug(4/4)in the stimulus-generation studies was calculated at dose 0.10 mg / kg; assay type: functional; settings: dose 0.1 mg / kg; summary of the method: as §1
Rattus norvegicus [26] = species on record: Rattus norvegicus; experiment: 1 The compound was tested for effective dose ( ED 50) against stimulus generation with rats trained to discriminate (R) (-)-DOB from saline.; assay type: functional; summary of the method: as §4
Rattus norvegicus [27] = species on record: Rattus norvegicus; experiment: The mean responses per minute during the 2.5 min extinction session in the stimulus-generation studies was calculated at dose 0.10 mg / kg; assay type: functional; settings: dose 0.1 mg / kg; summary of the method: as §3
Rattus norvegicus [28] = species on record: Rattus norvegicus; experiment: The mean responses per minute during the 2.5 min extinction session in the stimulus-generation studies was calculated at dose 0.20 mg / kg; assay type: functional; settings: dose 0.2 mg / kg; summary of the method: as §3
Rattus norvegicus [29] = species on record: Rattus norvegicus; experiment: The mean responses per minute during the 2.5 min extinction session in the stimulus-generation studies was calculated at dose 0.05 mg / kg; assay type: functional; summary of the method: as §3
Rattus norvegicus [30] = species on record: Rattus norvegicus; experiment: The number of responses made on the (R)(-)-DOB appropriate level, generation studies was calculated at dose 0.10 mg / kg; assay type: functional; settings: dose 0.1 mg / kg; summary of the method: as §1
Rattus norvegicus [31] = species on record: Rattus norvegicus; experiment: The number of responses made on the (R)(-)-DOB appropriate level, generation studies was calculated at dose 0.03 mg / kg; assay type: functional; summary of the method: as §1
Rattus norvegicus [32] = species on record: Rattus norvegicus; experiment: The number of responses made on the (R)(-)-DOB appropriate level, generation studies was calculated at dose 0.20 mg / kg; assay type: functional; settings: dose 0.2 mg / kg; summary of the method: as §1
Rattus norvegicus [33] = species on record: Rattus norvegicus; experiment: The number of animals responding per number of animals receiving the drug(4/4) in the stimulus-generation studies was calculated at dose 0.01 mg / kg; assay type: functional; summary of the method: as §2
Rattus norvegicus [34] = species on record: Rattus norvegicus; experiment: The number of animals responding per number of animals receiving the drug (4/4)in the stimulus-generation studies was calculated at dose 0.20 mg / kg; assay type: functional; settings: dose 0.2 mg / kg; summary of the method: as §2
Rattus norvegicus [35] = species on record: Rattus norvegicus; experiment: The number of responses made on the (R)(-)-DOB appropriate level, generation studies was calculated at dose 0.01 mg / kg; assay type: functional; summary of the method: as §1
Rattus norvegicus [36] = species on record: Rattus norvegicus; experiment: The number of responses made on the (R)(-)-DOB appropriate level, generation studies was calculated at dose 0.05 mg / kg; assay type: functional; summary of the method: as §1
Rattus norvegicus [37] = species on record: Rattus norvegicus; experiment: The mean responses per minute during the 2.5 min extinction session in the stimulus-generation studies was calculated at dose 0.03 mg / kg; assay type: functional; summary of the method: as §3
Rattus norvegicus [38] = species on record: Rattus norvegicus; experiment: The number of animals responding per number of animals receiving the drug (5/5)in the stimulus-generation studies was calculated at dose 0.05 mg / kg; assay type: functional; summary of the method: as §2

**Q.** With CNC(C)Cc1cc(OC)c(Br)cc1OC (stereo not drawn) as the compound, how does the Ki [1] read?
**A.** 79 nM

**Q.** What about the Responding (Rattus norvegicus [2]) of the same compound?
**A.** inactive

**Q.** And the “No. of animals responding/animals receiving drug” value (Rattus norvegicus [3])?
**A.** 3

**Q.** What about the “No. of animals responding/animals receiving drug” value (Rattus norvegicus [4]) of the same compound?
**A.** 3

**Q.** And the Response rate (Rattus norvegicus [5])?
**A.** 13.6

**Q.** And the “No. of animals responding/animals receiving drug” value (Rattus norvegicus [6])?
**A.** 2

**Q.** What about the “No. of animals responding/animals receiving drug” value (Rattus norvegicus [7]) of the same compound?
**A.** 4

**Q.** What about the Responding (Rattus norvegicus [8]) of the same compound?
**A.** 12%

**Q.** And the “No. of animals responding/animals receiving drug” value (Rattus norvegicus [9])?
**A.** 3

**Q.** What about the Ki [10] of the same compound?
**A.** 7.7 nM

**Q.** And the Response rate (Rattus norvegicus [11])?
**A.** 12

**Q.** What about the Response rate (Rattus norvegicus [12]) of the same compound?
**A.** 13.3

**Q.** And the “No. of animals responding/animals receiving drug” value (Rattus norvegicus [13])?
**A.** 5

**Q.** What about the Responding (Rattus norvegicus [14]) of the same compound?
**A.** 50%

**Q.** What about the Responding (Rattus norvegicus [15]) of the same compound?
**A.** 70%

**Q.** What about the Responding (Rattus norvegicus [16]) of the same compound?
**A.** 28%

**Q.** And the Responding (Rattus norvegicus [17])?
**A.** 82%

**Q.** And the “No. of animals responding/animals receiving drug” value (Rattus norvegicus [18])?
**A.** 2

**Q.** What about the Response rate (Rattus norvegicus [19]) of the same compound?
**A.** 11.6

**Q.** What about the Responding (Rattus norvegicus [20]) of the same compound?
**A.** inactive

**Q.** And the Response rate (Rattus norvegicus [21])?
**A.** 8

**Q.** What about the ED50 (Rattus norvegicus [22]) of the same compound?
**A.** 0.82 mg/kg

**Q.** What does the source list for COc1cc(C[C@@H](C)N)c(OC)cc1Br?
**A.** Response rate (Rattus norvegicus [23]): 12.5; No. of animals responding/animals receiving drug (Rattus norvegicus [24]): 5; No. of animals responding/animals receiving drug (Rattus norvegicus [25]): 4; ED50 (Rattus norvegicus [26]): 0.05 mg/kg; Response rate (Rattus norvegicus [27]): 10.8; Response rate (Rattus norvegicus [28]): 12.3; Response rate (Rattus norvegicus [29]): 12; Responding (Rattus norvegicus [30]): 64%; Responding (Rattus norvegicus [31]): 21%; Responding (Rattus norvegicus [32]): 98%; No. of animals responding/animals receiving drug (Rattus norvegicus [33]): 4; No. of animals responding/animals receiving drug (Rattus norvegicus [34]): 4; Responding (Rattus norvegicus [35]): 5%; Responding (Rattus norvegicus [36]): 58%; Response rate (Rattus norvegicus [37]): 11.8; No. of animals responding/animals receiving drug (Rattus norvegicus [38]): 5
